Experimental data as given in ChEMBL document CHEMBL5154715, “Phenolic Lipids Derived from Cashew Nut Shell Liquid to Treat Metabolic Diseases” (J Med Chem, 2022).
pEC50: −log10 of the molar value. Calls of active or inactive are those of the source. No cut-off for these calls is given here.

Key:
[1] = target: T1, Peroxisome proliferator-activated receptor gamma (Homo sapiens) (UniProt P37231); test: Agonist activity at human PPARgamma transfected in HEK293 cells assessed as relative luciferase unit at 50 uM measured after 16 hrs by luciferase reporter gene assay; type: cell-based; details: filed as agonist
T1 sequence (whole entry): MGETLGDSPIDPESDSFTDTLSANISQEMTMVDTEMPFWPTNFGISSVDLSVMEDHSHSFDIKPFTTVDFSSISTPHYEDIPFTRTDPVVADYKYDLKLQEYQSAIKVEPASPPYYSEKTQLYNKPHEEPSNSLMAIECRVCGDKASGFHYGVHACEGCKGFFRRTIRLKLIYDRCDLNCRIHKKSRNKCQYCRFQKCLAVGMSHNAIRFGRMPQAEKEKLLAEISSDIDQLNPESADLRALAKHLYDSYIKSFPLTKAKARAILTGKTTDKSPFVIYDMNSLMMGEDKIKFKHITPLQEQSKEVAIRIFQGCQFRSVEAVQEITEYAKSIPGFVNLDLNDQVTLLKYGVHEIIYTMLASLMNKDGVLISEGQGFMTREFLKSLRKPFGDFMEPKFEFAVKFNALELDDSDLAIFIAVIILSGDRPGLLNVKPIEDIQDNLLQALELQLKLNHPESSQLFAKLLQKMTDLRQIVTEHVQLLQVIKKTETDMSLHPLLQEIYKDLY
Procedure, shortened: (§1)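 GAL4-hPPAR (α or γ) plus UAS-luciferase and β-galactosidase transiently co-transfected into HEK293 cells, then treated with 50 μM compound for 16 h. RLU = luciferase/β-galactosidase × time, vehicle (DMSO) set to 1. Mean ± SD, N = 3; one-way ANOVA with Holm–Šidák vs vehicle.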

[2] = target: T2, Peroxisome proliferator-activated receptor alpha (Homo sapiens) (UniProt Q07869); test: Agonist activity at human PPARalpha transfected in HEK293 cells assessed as relative luciferase unit at 50 uM measured after 16 hrs by luciferase reporter gene assay; type: cell-based; details: filed as agonist; procedure, shortened: as §1
T2 sequence (whole entry): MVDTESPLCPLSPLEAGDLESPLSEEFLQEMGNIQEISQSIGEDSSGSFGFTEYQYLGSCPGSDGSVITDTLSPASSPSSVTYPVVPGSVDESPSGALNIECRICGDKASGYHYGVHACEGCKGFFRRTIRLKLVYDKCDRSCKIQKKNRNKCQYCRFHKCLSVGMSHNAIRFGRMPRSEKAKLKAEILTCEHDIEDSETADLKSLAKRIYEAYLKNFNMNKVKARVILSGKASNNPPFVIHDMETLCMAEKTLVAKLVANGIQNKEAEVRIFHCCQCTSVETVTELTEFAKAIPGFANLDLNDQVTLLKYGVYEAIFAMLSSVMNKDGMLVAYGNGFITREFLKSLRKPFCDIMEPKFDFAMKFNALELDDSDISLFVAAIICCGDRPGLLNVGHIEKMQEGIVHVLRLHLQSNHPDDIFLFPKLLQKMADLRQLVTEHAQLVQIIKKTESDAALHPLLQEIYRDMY

[3] = target: T3, Peroxisome proliferator-activated receptor alpha (Mus musculus) (UniProt P23204); test: Agonist activity at human PPARalpha in mouse hepatocytes assessed as induction of fabp1 mRNA expression at 50 uM incubated for 16 hrs by quantitative real-time PCR analysis; type: cell-based; details: Hepatocyte, filed as agonist
T3 sequence (whole entry): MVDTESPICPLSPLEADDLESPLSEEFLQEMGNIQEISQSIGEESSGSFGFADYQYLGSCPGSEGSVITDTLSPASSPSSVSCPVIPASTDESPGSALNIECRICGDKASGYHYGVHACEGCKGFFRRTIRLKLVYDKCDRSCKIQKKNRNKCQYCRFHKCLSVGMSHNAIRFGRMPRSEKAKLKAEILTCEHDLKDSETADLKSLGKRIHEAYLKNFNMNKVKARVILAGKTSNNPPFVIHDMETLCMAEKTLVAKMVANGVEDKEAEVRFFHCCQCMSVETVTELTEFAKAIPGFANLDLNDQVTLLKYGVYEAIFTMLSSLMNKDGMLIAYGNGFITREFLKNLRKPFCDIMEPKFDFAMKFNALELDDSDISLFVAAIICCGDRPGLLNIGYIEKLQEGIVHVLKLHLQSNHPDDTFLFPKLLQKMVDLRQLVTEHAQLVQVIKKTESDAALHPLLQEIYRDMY
Procedure, shortened: (§2)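 Collagenase-perfused mouse primary hepatocytes from WT mice, plated 2 h in attachment medium, overnight in M199 with 5% charcoal-stripped FBS and 1 nM insulin. Treated next day in serum-free M199 with 50 μM compound for 16 h. RNA qPCR (SYBR Green), comparative Ct method.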

[4] = target: T3, Peroxisome proliferator-activated receptor alpha (Mus musculus); test: Agonist activity at human PPARalpha in mouse hepatocytes assessed as induction of cd36 mRNA expression at 50 uM incubated for 16 hrs by quantitative real-time PCR analysis; type: cell-based; details: Hepatocyte, filed as agonist; procedure, shortened: as §2
[5] = target: T4, Peroxisome proliferator-activated receptor alpha (Homo sapiens, UniProt Q07869); test: Agonist activity at human PPARalpha expressed in HEK293 cells by luciferase/beta-galactosidase reporter gene assay; type: cell-based
T4 sequence (Q07869 whole entry): T2 sequence (whole entry)
Procedure, shortened: (§3)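 HEK293 cells in charcoal-stripped FBS, calcium phosphate co-transfected with GAL4-hPPAR LBD fusion, UAS-luciferase and β-galactosidase. Ligand added 6–8 h post transfection, full dose–response, harvested 14–16 h later. Luciferase normalized to β-galactosidase.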

[6] = target: T2, Peroxisome proliferator-activated receptor alpha (Homo sapiens); test: Agonist activity at human PPARalpha expressed in HEK293 cells assessed as maximal activity by luciferase/beta-galactosidase reporter gene assay relative to GW7647; type: cell-based; procedure, shortened: as §3
[7] = target: T5, Peroxisome proliferator-activated receptor delta (Homo sapiens) (UniProt Q03181)
T5 sequence (whole entry): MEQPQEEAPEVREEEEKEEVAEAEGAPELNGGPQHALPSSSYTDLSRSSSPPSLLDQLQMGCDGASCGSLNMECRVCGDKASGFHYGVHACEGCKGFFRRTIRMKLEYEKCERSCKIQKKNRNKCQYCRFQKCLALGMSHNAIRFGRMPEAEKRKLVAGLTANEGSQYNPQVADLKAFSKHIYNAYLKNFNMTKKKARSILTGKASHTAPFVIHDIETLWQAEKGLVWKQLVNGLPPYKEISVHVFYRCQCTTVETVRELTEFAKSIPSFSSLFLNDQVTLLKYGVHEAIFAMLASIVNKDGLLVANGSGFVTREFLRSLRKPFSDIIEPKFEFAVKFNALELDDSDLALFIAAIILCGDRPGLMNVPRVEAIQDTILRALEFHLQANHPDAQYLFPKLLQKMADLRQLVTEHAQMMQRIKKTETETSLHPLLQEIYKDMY

[8] = target: T6, Peroxisome proliferator-activated receptor gamma (Homo sapiens, UniProt P37231); test: Agonist activity at human PPARgamma expressed in HEK293 cells by luciferase/beta-galactosidase reporter gene assay; type: cell-based; procedure, shortened: as §3
T6 sequence (P37231 whole entry): T1 sequence (whole entry)

[9] = target: T3, Peroxisome proliferator-activated receptor alpha (Mus musculus); test: Agonist activity at human PPARalpha in mouse hepatocytes assessed as induction of Pdk4 mRNA expression at 50 uM incubated for 16 hrs by quantitative real-time PCR analysis; type: cell-based; details: Hepatocyte, filed as agonist; procedure, shortened: as §2
[10] = target: T7, Peroxisome proliferator-activated receptor gamma (Mus musculus) (UniProt P37238); test: Agonist activity at human PPARgamma in mouse 3T3-L1 cells assessed as induction of Glut4 mRNA expression at 25 uM incubated for 11 days by quantitative real-time PCR analysis; details: filed as agonist, time 11.0 day
T7 sequence (whole entry): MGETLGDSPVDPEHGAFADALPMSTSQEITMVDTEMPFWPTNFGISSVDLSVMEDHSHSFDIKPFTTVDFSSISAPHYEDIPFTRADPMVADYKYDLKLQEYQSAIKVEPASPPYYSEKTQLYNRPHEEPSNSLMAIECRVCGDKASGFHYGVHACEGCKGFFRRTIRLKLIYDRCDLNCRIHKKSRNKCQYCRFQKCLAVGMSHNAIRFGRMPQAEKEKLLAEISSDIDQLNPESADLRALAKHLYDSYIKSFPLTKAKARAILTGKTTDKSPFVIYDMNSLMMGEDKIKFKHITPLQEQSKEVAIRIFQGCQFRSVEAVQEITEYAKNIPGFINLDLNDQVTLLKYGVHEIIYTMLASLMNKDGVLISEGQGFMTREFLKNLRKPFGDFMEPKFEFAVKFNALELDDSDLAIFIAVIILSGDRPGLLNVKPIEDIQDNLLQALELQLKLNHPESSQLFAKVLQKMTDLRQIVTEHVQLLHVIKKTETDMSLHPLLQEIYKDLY

[11] = target: T7, Peroxisome proliferator-activated receptor gamma (Mus musculus); test: Agonist activity at human PPARgamma in mouse 3T3-L1 cells assessed as induction of Adipoq-mRNA expression at 25 uM incubated for 11 days by quantitative real-time PCR analysis; details: filed as agonist, time 11.0 day
[12] = target: T1, Peroxisome proliferator-activated receptor gamma (Homo sapiens); test: Agonist activity at human PPARgamma expressed in HEK293 cells assessed as maximal activity by luciferase/beta-galactosidase reporter gene assay relative to rosiglitazone; type: cell-based; procedure, shortened: as §3
[13] = target: T3, Peroxisome proliferator-activated receptor alpha (Mus musculus); test: Agonist activity at human PPARalpha in mouse hepatocytes assessed as induction of Fgf21 mRNA expression at 50 uM incubated for 16 hrs by quantitative real-time PCR analysis; type: cell-based; details: Hepatocyte, filed as agonist; procedure, shortened: as §2
[14] = Metabolic stability in C57BL/6 mouse liver microsomes assessed as parent compound remaining incubated for 120 mins; type: ADME, Microsome; details: read-out: Stability
[15] = target: T7, Peroxisome proliferator-activated receptor gamma (Mus musculus); test: Agonist activity at human PPARgamma in mouse 3T3-L1 cells assessed as induction of adipogenic differentiation at 25 uM measured after 11 days by Oil Red O staining analysis; type: cell-based; details: filed as agonist, time 11.0 day
Procedure, shortened: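 3T3-L1 cells differentiated for 11 days (IBMX/dexamethasone/insulin induction, then insulin, then maintenance medium) with 25 μM compound or 10 μM rosiglitazone from day 0. Cells formalin-fixed and stained with 0.6% Oil Red O. Lipid quantified spectrophotometrically after dye extraction.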

[16] = target: T1, Peroxisome proliferator-activated receptor gamma (Homo sapiens); test: Stabilization of human PPARgamma LBD assessed as change in melting temperature at 50 uM by thermal shift assay
[17] = target: T2, Peroxisome proliferator-activated receptor alpha (Homo sapiens); test: Stabilization of human PPARalpha LBD assessed as change in melting temperature at 25 uM by thermal shift assay
Procedure, shortened: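 Purified hPPAR LBD at 1 mg/mL (∼25 μM) with ligand (α-LBD at 25 μM; γ- and δ-LBD at 50 μM). Static light scattering at 473 nm from 25 to 70 °C in 0.5 °C steps, 1 °C/min. Tm from four-parameter fit; ΔTm relative to DMSO; mean ± SEM, N = 3.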

[18] = Metabolic stability in C57BL/6 mouse liver microsomes assessed as half life; type: ADME, Microsome; details: time 2 min
[19] = target: T5, Peroxisome proliferator-activated receptor delta (Homo sapiens); test: Stabilization of human PPARdelta LBD assessed as change in melting temperature at 50 uM by thermal shift assay

SMILES	Activity [1]	Activity [2]	Activity [4]	pEC50 [5]	Emax [6]	pEC50 [8]	Activity [9]	EC50 ([7]; HEK293, filed as agonist)	other results
CCCCCC/C=C\CCCCCCCc1cccc(OC(C)(C)C(=O)OCC)c1	Active	Active	Active	4.17	30%	< 4.30	–	–	Activity [3]: Active; EC50 ([7]; HEK293): > 100 µM
CCCCCC/C=C\CCCCCCCc1cccc(OCC(=O)OCC)c1	Active	Active	Active	5.36	30%	< 4.30	Active	7.1 µM	Activity [3]: Active; Activity [10]: Active; Activity [11]: Active
CCCCCCCCCCCCCCCc1cccc(O)c1C(=O)O [ANACARDIC ACID]	Active	Active	–	5.46	30%	4.77	Active	68 µM	Emax ([12]; filed as agonist): > 90%
CC(C)(Sc1ccc(CCN(CCCCC2CCCCC2)C(=O)NC2CCCCC2)cc1)C(=O)O	–	–	Active	–	–	–	Active	–	Activity [13]: Active; Activity [3]: Active
CCCCCC/C=C\CCCCCCCc1cccc(OCC(=O)O)c1	Active	Active	Active	4.68	–	< 4.30	–	70 µM	Emax ([6]; filed as agonist): > 90%
CCCCCCCCCCCCCCCc1cccc(OCC(=O)OCC)c1	Active	Active	–	–	30%	4.54	–	–	remaining at 2 h [14]: 28%; Activity [15]: Active; ΔTm [16]: -3 °C; ΔTm [17]: -4.5 °C; EC50 ([7]; HEK293): > 100 µM; Emax [12]: 30%; half-life [18]: 1.1 h; ΔTm [19]: 1.2 °C
CCCCCCCCCC(=O)O [DECANOIC ACID]	–	Active	–	4.51	30%	–	–	–	–
CCCCCCCC/C=C\CCCCCCCC(=O)O [OLEIC ACID]	–	Active	–	4.44	–	–	–	47 µM	Emax ([6]; filed as agonist): > 90%
CCCCCCCCCCCCCCCc1cccc(OC)c1C(=O)O	–	Active	–	–	30%	–	Active	–	Activity [13]: Active
CCCCCCCCCCCCCC(=O)O [MYRISTIC ACID]	–	Active	–	4.89	30%	–	–	–	–
CCCCCCCCCCCCCCCCCC(=O)O [STEARIC ACID]	–	Active	–	4.40	30%	–	–	–	–
CCCCCCCCCCCCCCCc1ccc(C(=O)O)c(OC)c1	Active	Active	–	4.77	30%	5.09	–	–	Emax [12]: 30%
CCCCCCCCCCCCCCCc1ccc(C(=O)O)c(O)c1	–	Active	–	5.05	30%	–	Active	–	Activity [13]: Active
